# Laboratory results taken from ChEMBL document CHEMBL1134691, “3-Phenyl-5-acyloxymethyl-2H,5H-furan-2-ones: synthesis and biological activity of a novel group of potential antifungal drugs” (2001).
# Key:
# [1] = Inhibition of Trichophyton mentagrophytes 445 growth for 72 hours in vitro.; assay type: functional, Arthroderma benhamiae; conditions: Trichophyton benhamiae, 72 h; read-out: MIC
# In short: (§1)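 Dermatophyte grown in MOPS-buffered (0.165 M, pH 7.0) RPMI 1640 containing L-glutamine, in an M27-A microdilution format. Inoculum 5 × 10^3 cfu/mL final. Compounds from DMSO stocks (≤2% final), 2-fold dilutions 1000–0.24 µmol/L. Incubated at 35 °C, growth judged visually at 72 and 120 h. MIC endpoint is 80% inhibition relative to control; measured twice in duplicate.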
# Trichosporon beigelii [2] = assay: Inhibition of Trichosporon beigelli 1188 for 24 hours in vitro.; assay type: functional; conditions: Trichosporon beigelii, 24 h; read-out: MIC
# In short: (§2)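 Microdilution following NCCLS M27-A. Medium: RPMI 1640 with L-glutamine, 0.165 M MOPS, pH 7.0. Final inoculum 5 × 10^3 cfu/mL. Compounds dissolved in DMSO, final ≤2%, serially halved from 1000 to 0.24 µmol/L. Incubated at 35 °C and read at 24 and 48 h. MIC defined as 80% inhibition of control growth; run twice in duplicate.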
# Lichtheimia corymbifera [3] = assay: In vitro inhibition of Absidia corymbifera 272 growth for 24 hours.; assay type: functional; conditions: Lichtheimia corymbifera, 24 h; read-out: MIC
# In short: (§3)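 Filamentous isolates tested by microdilution per NCCLS M27-A in RPMI 1640 plus L-glutamine, buffered with 0.165 M MOPS to pH 7.0. Final inoculum 5 × 10^3 cfu/mL. Compounds in DMSO (final ≤2%), 2-fold series over 1000–0.24 µmol/L. Plates held at 35 °C and read visually after 24 and 48 h. MIC taken as 80% inhibition of control growth; determined twice in duplicate.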
# Candida tropicalis [4] = assay: Inhibition of Candida tropicalis 156 growth for 24 hours in vitro.; assay type: functional; conditions: Candida tropicalis, 24 h; read-out: MIC
# In short: (§4)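 NCCLS M27-A broth microdilution in RPMI 1640 with L-glutamine and 0.165 M MOPS, pH 7.0. Isolates kept on Sabouraud dextrose agar. Inoculum 5 × 10^3 cfu/mL final. Compounds were diluted in DMSO (≤2% final) and tested in 2-fold dilutions of 1000–0.24 µmol/L. Incubation at 35 °C, OD540 read at 24 and 48 h. MIC = 80% growth inhibition versus control; assays run twice in duplicate.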
# Lichtheimia corymbifera [5] = assay: In vitro inhibition of Absidia corymbifera 272 growth for 48 hours.; assay type: functional; conditions: Lichtheimia corymbifera, 48 h; read-out: MIC; in short: as §3
# Nakaseomyces glabratus [6] = assay: Inhibition of Candida glabrata 20/I growth for 24 hours in vitro.; assay type: functional; conditions: Nakaseomyces glabratus, 24 h; read-out: MIC; in short: as §4
# [7] = Inhibition of Trichophyton mentagrophytes 445 growth for 120 hours in vitro.; assay type: functional, Arthroderma benhamiae; conditions: Trichophyton benhamiae, 120 h; read-out: MIC; in short: as §1
# Clavispora lusitaniae [8] = assay: Inhibition of Candida lusitaniae 2446/I growth for 48 hours in vitro.; assay type: functional; conditions: Clavispora lusitaniae, 48 h; read-out: MIC; in short: as §4
# Candida albicans [9] = assay: Inhibition of Candida albicans ATCC 44859 growth for 24 hours in vitro.; assay type: functional; conditions: Candida albicans, ATCC 44859, 24 h; read-out: MIC; in short: as §4
# Candida albicans [10] = assay: Inhibition of Candida albicans ATCC 90028 for 24 hours in vitro.; assay type: functional; conditions: Candida albicans, ATCC 90028, 24 h; read-out: MIC; in short: as §4
# Candida parapsilosis [11] = assay: Inhibition of Candida parapsilosis ATCC 22019 growth for 48 hours in vitro.; assay type: functional; conditions: Lodderomyces parapsilosis, ATCC 22019, 48 h; read-out: MIC; in short: as §4
# Clavispora lusitaniae [12] = assay: Inhibition of Candida lusitaniae 2446/I growth for 24 hours in vitro.; assay type: functional; conditions: Clavispora lusitaniae, 24 h; read-out: MIC; in short: as §4
# Trichosporon beigelii [13] = assay: Inhibition of Trichosporon beigelli 1188 for 48 hours in vitro.; assay type: functional; conditions: Trichosporon beigelii, 48 h; read-out: MIC; in short: as §2
# Pichia kudriavzevii [14] = assay: Inhibition of Candida krusei ATCC 6258 growth for 48 hours in vitro.; assay type: functional; conditions: Pichia kudriavzevii, ATCC 6258, 48 h; read-out: MIC; in short: as §4
# Candida tropicalis [15] = assay: Inhibition of Candida tropicalis 156 growth for 48 hours in vitro.; assay type: functional; conditions: Candida tropicalis, 48 h; read-out: MIC; in short: as §4
# Candida albicans [16] = assay: Inhibition of Candida albicans ATCC 90028 for 48 hours in vitro.; assay type: functional; conditions: Candida albicans, ATCC 90028, 48 h; read-out: MIC; in short: as §4
# Candida parapsilosis [17] = assay: Inhibition of Candida parapsilosis ATCC 22019 growth for 24 hours in vitro.; assay type: functional; conditions: Lodderomyces parapsilosis, ATCC 22019, 24 h; read-out: MIC; in short: as §4
# Aspergillus fumigatus [18] = assay: Inhibition of Aspergillus fumigatus 231 growth for 24 hours in vitro.; assay type: functional; conditions: Aspergillus fumigatus, 24 h; read-out: MIC; in short: as §3
# Nakaseomyces glabratus [19] = assay: Inhibition of Candida glabrata 20/I growth for 48 hours in vitro.; assay type: functional; conditions: Nakaseomyces glabratus, 48 h; read-out: MIC; in short: as §4
# Pichia kudriavzevii [20] = assay: Inhibition of Candida krusei ATCC 6258 growth for 24 hours in vitro.; assay type: functional; conditions: Pichia kudriavzevii, ATCC 6258, 24 h; read-out: MIC; in short: as §4
# Aspergillus fumigatus [21] = assay: Inhibition of Aspergillus fumigatus 231 growth for 48 hours in vitro.; assay type: functional; conditions: Aspergillus fumigatus, 48 h; read-out: MIC; in short: as §3
# Candida albicans [22] = assay: Inhibition of Candida albicans ATCC 44859 growth for 48 hours in vitro.; assay type: functional; conditions: Candida albicans, ATCC 44859, 48 h; read-out: MIC; in short: as §4
# Pichia kudriavzevii [23] = assay: Inhibition of Candida krusei E28 growth for 48 hours in vitro.; assay type: functional; conditions: Pichia kudriavzevii, 48 h; read-out: MIC; in short: as §4
# Pichia kudriavzevii [24] = assay: Inhibition of Candida krusei E28 growth for 24 hours in vitro.; assay type: functional; conditions: Pichia kudriavzevii, 24 h; read-out: MIC; in short: as §4
Compound,MIC [1] [µM],MIC (Trichosporon beigelii [2]) [µM],MIC (Lichtheimia corymbifera [3]) [µM],MIC (Candida tropicalis [4]) [µM],MIC (Lichtheimia corymbifera [5]) [µM],MIC (Nakaseomyces glabratus [6]) [µM],MIC [7] [µM],MIC (Clavispora lusitaniae [8]) [µM],MIC (Candida albicans [9]) [µM],MIC (Candida albicans [10]) [µM],MIC (Candida parapsilosis [11]) [µM],MIC (Clavispora lusitaniae [12]) [µM],MIC (Trichosporon beigelii [13]) [µM],MIC (Pichia kudriavzevii [14]) [µM],MIC (Candida tropicalis [15]) [µM],MIC (Candida albicans [16]) [µM],MIC (Candida parapsilosis [17]) [µM],MIC (Aspergillus fumigatus [18]) [µM],MIC (Nakaseomyces glabratus [19]) [µM],MIC (Pichia kudriavzevii [20]) [µM],also measured
COc1ccc(C2=CC(COC(C)=O)OC2=O)cc1 (stereo not given),7.81,62.5,62.5,31.2,62.5,31.2,7.81,62.5,< 0.98,31.2,62.5,31.2,62.5,125,62.5,31.2,31.2,3.91,31.2,62.5,MIC (Aspergillus fumigatus [21]): 31.2 µM; MIC (Candida albicans [22]): 15.6 µM; MIC (Pichia kudriavzevii [23]): 125 µM; MIC (Pichia kudriavzevii [24]): 62.5 µM
CC(=O)OCC1C=C(c2ccc(Cl)c(Cl)c2)C(=O)O1 (stereo not given),0.98,1.95,15.6,3.91,15.6,0.98,0.98,1.95,0.49,3.91,7.81,1.95,7.81,7.81,7.81,3.91,3.91,0.98,0.98,3.91,MIC (Aspergillus fumigatus [21]): 7.81 µM; MIC (Candida albicans [22]): 3.91 µM; MIC (Pichia kudriavzevii [23]): 3.91 µM; MIC (Pichia kudriavzevii [24]): 3.91 µM
COc1ccc(C2=CC(COC(=O)c3ccc(Cl)cc3)OC2=O)cc1 (stereo not given),7.81,> 125,31.2,31.2,62.5,62.5,15.6,125,1.95,31.2,> 125,62.5,> 125,62.5,125,62.5,62.5,31.2,125,31.2,MIC (Aspergillus fumigatus [21]): 125 µM; MIC (Candida albicans [22]): 15.6 µM; MIC (Pichia kudriavzevii [23]): 62.5 µM; MIC (Pichia kudriavzevii [24]): 31.2 µM
O=C1OC(COC(=O)c2ccc(Cl)cc2)C=C1c1ccc(Br)cc1 (stereo not given),1.95,3.91,7.81,7.81,15.6,1.95,3.91,7.81,1.95,3.91,15.6,3.91,15.6,15.6,15.6,7.81,7.81,0.98,1.95,7.81,MIC (Aspergillus fumigatus [21]): 3.91 µM; MIC (Candida albicans [22]): 3.91 µM; MIC (Pichia kudriavzevii [23]): 15.6 µM; MIC (Pichia kudriavzevii [24]): 7.81 µM
CC(=O)OCC1C=C(c2ccc(Br)cc2)C(=O)O1 (stereo not given),1.95,3.91,7.81,7.81,15.6,0.98,1.95,3.91,< 0.98,1.95,7.81,1.95,7.81,7.81,15.6,3.91,7.81,0.98,1.95,3.91,MIC (Aspergillus fumigatus [21]): 3.91 µM; MIC (Candida albicans [22]): 1.95 µM; MIC (Pichia kudriavzevii [23]): 7.81 µM; MIC (Pichia kudriavzevii [24]): 3.91 µM
